Screening results deposited in PubChem BioAssay by The Scripps Research Institute Molecular Screening Center.
CHRM5 agonist = human M5 muscarinic receptor agonists, primary screen, CHO-K1 cells, Fluo-8 calcium fluorescence; Muscarinic acetylcholine receptor M5 (Homo sapiens), P08912; CHO-K1 hM5 cells; 0% DMSO wells, 100% maximal acetylcholine response; activation, % at 3 µM; actives 0.19% (n = 360,000);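 active = activation above the run's mean over test compounds plus 3 SD, cut at about 23% in these data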;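 note: signal is peak over basal fluorescence ratio across the kinetic read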
Target sequence (P08912 whole entry, looked up): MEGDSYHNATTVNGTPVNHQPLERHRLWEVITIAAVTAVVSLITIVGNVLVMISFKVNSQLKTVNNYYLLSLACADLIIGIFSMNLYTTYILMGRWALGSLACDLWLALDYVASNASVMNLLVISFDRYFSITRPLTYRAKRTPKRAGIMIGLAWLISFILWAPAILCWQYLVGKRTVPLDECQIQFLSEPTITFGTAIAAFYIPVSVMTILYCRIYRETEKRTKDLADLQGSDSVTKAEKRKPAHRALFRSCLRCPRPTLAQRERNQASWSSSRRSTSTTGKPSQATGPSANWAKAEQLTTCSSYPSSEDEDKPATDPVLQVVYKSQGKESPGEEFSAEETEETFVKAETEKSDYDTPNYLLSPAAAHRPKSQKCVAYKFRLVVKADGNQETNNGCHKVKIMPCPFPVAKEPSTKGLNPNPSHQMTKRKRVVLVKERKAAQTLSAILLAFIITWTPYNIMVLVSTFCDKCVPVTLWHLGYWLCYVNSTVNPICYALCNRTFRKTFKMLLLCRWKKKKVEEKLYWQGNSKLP
M4 PAM = human M4 muscarinic receptor positive allosteric modulators, primary screen, CHO-K1 cells, Fluo-8 calcium fluorescence; CHO-K1 hM4/Gqi5, ACh EC20; 0% = ACh EC20, 100% = maximal ACh; activation, % at 3 µM; actives 0.4% (n = 360,000); Muscarinic acetylcholine receptor M4 (Homo sapiens), P08173;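 active = activation above its plate's cutoff, the mean activation of sample wells plus 3 SD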
CHRM5 PAM = human M5 muscarinic receptor positive allosteric modulators, primary screen, CHO-K1 cells, Fluo-8 calcium fluorescence. Muscarinic acetylcholine receptor M5 (Homo sapiens), P08912. CHO-K1 hM5, ACh EC20 PAM; 0% = ACh EC20, 100% = ACh EC100. activation, % at 3 µM. actives 0.3% (n = 360,000). AID 624038, 2012;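 active = activation above the run cutoff, the mean activation of all test compounds plus 3 SD, cut at about 18% in these data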
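System: CHO-K1 cell line with stable human muscarinic M5 receptor expression | Also added: EC20 acetylcholine as agonist stimulus | Compound: One concentration, 3 µM final (nominal) | Timing: Fluo-8 loading 80 min at 37 °C plus 30 min room temperature | Measured by: Fluo-8 calcium dye fluorescence, kinetic read | Read-out basis: % activation, ACh-normalized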
M4 ag = human M4 muscarinic receptor agonists, primary screen, CHO-K1 cells, Fluo-8 calcium fluorescence | actives 0.14% (n = 360,000) | activation, % at 3 µM | CHO-K1 hM4/Gqi5; vehicle 0%, full acetylcholine response 100% | Muscarinic acetylcholine receptor M4 (Homo sapiens), P08173;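 active = activation above the run mean over all test wells plus 3 SD, cut at about 32% in these data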;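 note: peak over basal fluorescence ratio per well then scaled between controls; 0% = DMSO wells and 100% = acetylcholine at EC100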
CHRM4 antagonist = human M4 muscarinic receptor antagonists, primary screen, CHO cells, Fluo-8 calcium fluorescence | Muscarinic acetylcholine receptor M4 (Homo sapiens), P08173 | CHO-hM4 cells, ACh EC80 | inhibition, % at 3 µM | actives 0.73% (n = 360,000) | AID 624125, 2012;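 active = inhibition above its plate's cutoff, the mean inhibition of sample wells plus 3 SD, cut at about 27% in these data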;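 note: 0% = acetylcholine EC80 with DMSO and 100% = DMSO without agonist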
M5 antag = human M5 muscarinic receptor antagonists, primary screen, CHO cells, Fluo-8 calcium fluorescence | Muscarinic acetylcholine receptor M5 (Homo sapiens), P08912 | CHO-hM5 cells, ACh EC80 | inhibition, % at 3 µM | actives 0.59% (n = 360,000) | AID 624040, 2012;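 active = inhibition above a per-plate cutoff, the mean of that plate's test compounds plus 3 SD, cut at about 27% in these data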;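 note: 0% = acetylcholine EC80 with DMSO and 100% = DMSO without agonist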
Numbers without * were called inactive. In the library only some 1.8% were active in any assay of this set; here they are far more common.

SMILES	CHRM5 agonist	M4 PAM	CHRM5 PAM	M4 ag	CHRM4 antagonist	M5 antag
O=C1NC2c3ccccc3C(=O)N2c2c1cnn2-c1ccccc1 (stereo not given)	-1	18*	3	2	-4	-5
COc1cc(CNc2ncnc3c2ncn3[C@H]2CN(Cc3ccncc3)C[C@@H](CO)O2)cc(OC)c1OC	2	5	-6	1	-5	5
O=C(c1ccc(OC2CCN(CCCc3ccccc3)CC2)cc1)N1CCCC1	-8	-15	-15	2	30*	16
O=C(C[C@H]1C[C@@H]2c3cc(NC(=O)Nc4ccccc4)ccc3O[C@@H]2[C@@H](CO)O1)NCC1CC1	-2	9	4	1	-8	-1
COc1ccc(C(CCNCc2ccc(N(C)C)cc2)C(C)C)cc1 (stereo not given)	3	-52	-29	27	42*	19
CCCC(=O)N1CCCC1(C)C(=O)Nc1ccc2nc(C)ccc2c1 (stereo not given)	0	8	-5	1	7	4
S=C(Nc1cccc(Cl)c1Cl)NC1CCN(Cc2ccccc2)CC1	-1	0	5	9	9	-2
COc1ccc(C(=O)Nc2c3c(nn2-c2ccc(Cl)cc2)CS(=O)(=O)C3)cc1	5	-4	25*	1	-6	-83
COc1cccc(CN(C)C(=O)c2cc(-c3ccc(OC)c(OC)c3)nc3ccccc23)c1	-3	-8	-13	12	30*	28*
CN(C1CCCCC1)S(=O)(=O)c1ccc2c(c1)c(=O)c(C(=O)NCCCN1CCCC1)cn2C	-2	-16	-4	0	27*	4
COc1cc(/C=C2\SC(=Nc3ccc(Cl)c(C(=O)O)c3)NC2=O)c(Br)c(Br)c1O	190*	-19	-34	51*	16	43*
COc1ccc(C)cc1N(CC(=O)Nc1cccnc1)S(=O)(=O)c1ccccc1	2	-7	-18	14	4	29*
COc1cc(-c2coc3c(C(=O)NCc4ccc(OC)c(OC)c4)cccc23)ccc1O	10	-9	-16	23	5	15
CNc1ccc(C2(O)C(=O)c3ccccc3C2=O)cc1	0	-2	-2	0	5	6
CC1(OC(=O)C2CCCC2)C(=O)C=C2C=C(c3ccsc3)N(C3CCCC3)C=C2C1=O (stereo not given)	39*	6	-8	1	-7	1
C=C[C@]1(C)C[C@@H](OC(=O)CSCCN(CC)CC)[C@]2(C)C(C)CC[C@]3(CCC(=O)[C@H]32)[C@@H](C)[C@@H]1O (stereo not given in full)	0	-2	7	1	-8	-4
O=C(COC(=O)C1=COCCO1)Nc1ccccc1	0	5	1	2	3	7
CC1CCCN(C(=S)NCCc2ccccc2)C1 (stereo not given)	-7	5	19*	0	-6	-9
O=C(Nc1ccc(S(=O)(=O)Nc2cnc3ccccc3n2)cc1)c1ccccc1Br	-2	2	-1	2	7	8
COC(C[C@@H]1O[C@H]1C(=O)COCc1ccccc1)OC	4	25*	4	2	-1	-1
COc1ccc(N2CCN(c3ncnc4c3[nH]c3ccccc34)CC2)cc1	8	-11	-21	23	28*	28*
COc1ccc(CCN2C(=O)C(Oc3ccccc3C)C2c2ccc3c(c2)OCO3)cc1 (stereo not given)	1	-11	3	5	-1	13
O=C(c1cccc(Cl)c1)C1CCCN(C(=O)c2ccoc2)C1 (stereo not given)	-4	-6	-18	12	1	39*
CCOc1cc(CNCCc2ccc(S(N)(=O)=O)cc2)ccc1OCc1ccccc1	-4	-20	-16	20	19	13
CC(C)(C)OC(=O)NCc1ccc(CNC(=O)c2nc[nH]c2C(=O)N2CCN(c3ccccc3)CC2)cc1	4	-5	-17	21	-5	16
CCCCN1C(=O)C(=O)N(CC(=O)Nc2cc(Cl)ccc2OC)C1=O	7	24*	7	3	-17	-11
